Arbovirus anti: antivirals against arbovirus infection, primary screen, cell-based, full library, 10K replicate subset. AID 1251, 2008. inhibition, % at 10 µM. actives 0.37% (n = 200,000). arbovirus infection cell-based antiviral screen; in the data active = inhibition above about 30%
PKD1 kinase inh: inhibitors of human PKD1 kinase, biochemical, fluorescence polarization; Serine/threonine-protein kinase D1 (Homo sapiens), Q15139; inhibition, % (test concentration not listed); PKD1 kinase fluorescence polarization assay; actives 0.056% (n = 200,000)
CHOP inhibitor: inhibitors of CHOP promoter induction, primary screen, cell-based, unfolded protein response, luciferase reporter | actives 3.8% (n = 220,000) | CHO-K1 CHOP-promoter luciferase, tunicamycin-induced, 15-18 h | AID 2732, 2010 | inhibition, % at 10 µM;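 active = compounds that reduced the stress-induced luciferase reporter signal by more than about 70% of percent inhibition, limit read from the data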;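 also: 0% = tunicamycin plus vehicle and 100% = wells without tunicamycin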
Lmaj promast: Leishmania major promastigote growth inhibition, primary screen | Leishmania major promastigotes, resazurin fluorescence viability | inhibition, % at 10 µM | actives 9% (n = 200,000);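 also: promastigotes grown with compound for 44 hours at 28 °C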
Wee1 degr inh: Wee1 degradation inhibitors, primary screen, cell-based, HeLa, Wee1K328M-luciferase, luminescence; HeLa Luc-Wee1K328M stability; 100% = proteasome inhibitor MG132 effect; actives 1.2% (n = 220,000); reporter increase, % at 5 µM;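 active = activation above the mean of all tested compounds plus 3 SD, set per screening run, cut at about 8.8% in these data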;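 also: cells exposed to compound for 20 h before luminescence read; 0% = DMSO alone and 100% = MG132 at 30 µM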
Target sequence (P30291 whole entry K328M): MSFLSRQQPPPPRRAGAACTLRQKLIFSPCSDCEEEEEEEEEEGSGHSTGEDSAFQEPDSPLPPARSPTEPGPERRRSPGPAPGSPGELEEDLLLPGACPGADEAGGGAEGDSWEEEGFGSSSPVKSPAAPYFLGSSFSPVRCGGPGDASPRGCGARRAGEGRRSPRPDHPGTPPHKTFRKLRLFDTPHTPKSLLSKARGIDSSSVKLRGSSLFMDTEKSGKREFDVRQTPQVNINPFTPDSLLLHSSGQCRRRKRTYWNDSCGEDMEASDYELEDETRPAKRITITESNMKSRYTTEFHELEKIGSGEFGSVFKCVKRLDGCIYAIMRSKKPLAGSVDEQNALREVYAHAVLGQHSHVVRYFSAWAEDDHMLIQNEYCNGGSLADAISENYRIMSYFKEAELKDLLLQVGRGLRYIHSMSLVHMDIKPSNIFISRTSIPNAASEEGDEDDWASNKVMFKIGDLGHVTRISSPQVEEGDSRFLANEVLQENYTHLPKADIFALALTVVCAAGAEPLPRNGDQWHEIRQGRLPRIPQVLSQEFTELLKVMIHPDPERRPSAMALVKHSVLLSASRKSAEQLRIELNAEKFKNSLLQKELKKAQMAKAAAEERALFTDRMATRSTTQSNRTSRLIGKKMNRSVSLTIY
Rad51 HR inh: human RAD51 strand exchange inhibitors, primary screen, biochemical, fluorescence. DNA repair protein RAD51 homolog 1 (Homo sapiens), Q06609. hRad51 DNA strand exchange, fluorescence dequenching. inhibition, % at 10 µM. actives 0.085% (n = 200,000);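 active = inhibition above 40% at the single screening dose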;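 also: 0% = DMSO control wells and 100% = blanks with heterologous ssDNA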
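Assay system: Human Rad51 nucleoprotein filaments preassembled on unlabelled ssDNA | Reagent: Donor/quencher-labelled 47-bp dsDNA substrate | Doses: One concentration, 10 µM final | Times: 37 °C 15-min filament assembly, 30-min compound preincubation, 15-min exchange | Technique: Fluorescein emission 520 nm, excitation 485 nm | Benchmarks: Plate control and blank wells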
Numbers without * were called inactive; · = no result shown. This is a sample that favours compounds with a hit; in the whole collection about 12% have one here. Rule as the data show it, unless noted: active = inhibition above about 50%; inactive = the rest.

SMILES | Arbovirus anti | PKD1 kinase inh | CHOP inhibitor | Lmaj promast | Wee1 degr inh | Rad51 HR inh
CCOC(=O)C1CCN(Cc2cccc(OC)c2)CC1 | -5 | -5 | 9 | 90* | 3 | -4
Cc1cc(N2CCCC2)nc2ccccc12 | 12 | -1 | 0 | 14 | 1 | 11
O=c1[nH]c2ccccc2nc1NCCN1CCOCC1 | 3 | -2 | -1 | -2 | -3 | 4
CC(=O)c1c(N2CCOCC2)nc2ccc(Cl)cc2c1-c1ccccc1 | · | · | -10 | · | 1 | ·
CN1CCN(S(=O)(=O)c2ccc(Br)c3nsnc23)CC1 | 9 | 5 | -13 | -4 | -1 | -4
O=c1/c(=C\c2ccc(O)cc2)sc2nc(-c3ccccc3)c(-c3ccccc3)n12 | · | · | 91* | · | 2 | -21
CCOC(=O)c1c(NC(=O)Cn2cnc([N+](=O)[O-])n2)sc2c1CCCC2 | -17 | -11 | 75* | 92* | -2 | 16
Cc1cc(N/N=C2\CC(C)CC(C)(C)C2)nc2ccccc12 (stereo unspecified) | -8 | -4 | 47 | 99* | -2 | 0
CC1=CC(C)C(/C=N/N=C(N)N)C(C)C1 (stereo unspecified) | · | · | 3 | · | 1 | 11
CC(=O)Nc1nc(C)c(-c2csc(Nc3cccc([N+](=O)[O-])c3)n2)s1 | -18 | 0 | 95* | 97* | -2 | 3
COc1ccc2o/c(=N\O)c(C(=O)Nc3ccc(C)cc3)cc2c1 | -26 | -2 | 21 | 50* | 3 | -8
CCOC(=O)c1c(CN(C)C)n(-c2ccccc2)c2cc(Br)c(OC)cc12 | -20 | -6 | 50 | 13 | 0 | ·
S=C(NCCCN1CCOCC1)Nc1cccc(Cl)c1 | 4 | -4 | 9 | 22 | 0 | 8
COCC(=O)Nc1ccc(C(=O)Nc2ccccc2Cl)cc1 | -6 | 0 | -21 | -4 | -1 | 22
O=[N+]([O-])c1ccc(Sc2nccn2Cc2ccccc2)c([N+](=O)[O-])c1 | -13 | 2 | -5 | 101* | -1 | -1
OC(CNCC1COc2ccccc2O1)COCc1cccs1 (stereo unspecified) | 14 | -2 | 3 | 92* | 3 | -4
S=c1[nH]nc(-c2cccnc2)n1/N=C/C=C/c1ccccc1 | -4 | -12 | -17 | 4 | 1 | 4
O=c1oc2cc(OCc3c(F)cccc3Cl)ccc2cc1-c1ccccn1 | -5 | -4 | 50 | -3 | -4 | -2
Cc1cc(NC(=O)CSc2nc(-c3ccccc3)nc3c2c(=O)n(C)c(=O)n3C)no1 | -1 | 3 | -10 | -8 | 0 | ·
CC(C)CC(NC(=O)C(NC(=O)C1OC2OC(C)(C)OC2C2OC(C)(C)OC12)C(C)C)C(=O)O (stereo unspecified) | 2 | -9 | 12 | 44 | -1 | ·
CN(Cc1ccc(Cl)s1)C(=O)CCl | -7 | 7 | 105* | 84* | 2 | -4
CCc1nnc(NC(=O)CSc2ccc(-c3ccc(F)cc3)nn2)s1 | 1 | -1 | -12 | -5 | -3 | 0
COc1ccccc1-c1nnc(SCc2nc3ccccc3s2)n1C | 3 | -8 | -22 | -2 | 0 | -6
O=c1[nH]c2ccc(S(=O)(=O)N3CCN(c4ccccc4F)CC3)cc2s1 | 38* | 8 | 42 | -9 | 3 | 1
Cc1c(C(=O)NCCSCc2ccc(Cl)cc2Cl)cccc1[N+](=O)[O-] | 3 | -4 | 72* | -4 | 3 | ·
Cc1ccccc1C(=O)NC=C1C(=O)OC(C)(C)OC1=O | 5 | 4 | 32 | 0 | 1 | -16
O=C(COC(=O)C1CSC2(c3ccc(F)cc3)CCC(=O)N12)NC(=O)NC1CCCC1 (stereo unspecified) | 1 | 5 | 73* | -5 | -2 | 7
COc1cccc(-c2c(C#N)c(SC)nc3cc(C)nn23)c1 | · | · | -6 | · | -2 | 8
N#CC1=C(N)SC(N)=C(C#N)C1c1ccc([N+](=O)[O-])cc1 | 5 | 8 | -26 | -5 | 10* | ·
